High-throughput results: PubChem BioAssay, Columbia University Molecular Screening Center
INS promoter act: TRM-6 insulin promoter activation | AID 1296 | TRM-6 cells (human fetal islet line), insulin promoter eGFP reporter, imaging; plate-scaled: unstimulated 0, stimulated control 100 | activation, % at 2 µM | 130,000 compounds, 0.81% hits;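 active means activation at 2 µM above a set limit, confirmed on inspection of the cell images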;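 further: share of cells whose green reporter signal exceeds an intensity cutoff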
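test system = TRM-6 insulin promoter–eGFP reporter cells | benchmarks = stimulated versus unstimulated wells as plate controls | read-out basis = percent cells above green-intensity threshold, converted to percent activation versus plate controls | detection = fixed-cell fluorescence microscopy, eGFP plus Hoechst | incubation = tamoxifen pre-incubation 15 h overnight, then compound exposure 48 h at 37 °C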
* marks the source's active call; other numbers are inactive results. The sample as a whole holds a higher share of hits than the screen did.

SMILES | INS promoter act
CCOC(=O)c1[nH]c(C)c(C(=O)N2CCN(C(=O)OCC)CC2)c1CC | -9.1
COC(=O)COc1ccc(S(=O)(=O)Nc2ccc(C(N)=O)cc2)cc1C | 3.3
O=C(Cc1ccccc1)Nc1cc(C(=O)c2ccccc2)ccc1N1CCOCC1 | 0.0
COc1ccc(N2CCN(C(=O)Cc3ccc(-n4c(=O)[nH]c5ccccc5c4=O)cc3)CC2)cc1 | -3.2
COc1ccc(OC)c(C(=O)CSc2nnc(-c3cccnc3)n2C)c1 | 0.0
Cc1nnc(NC(=O)c2oc3c(ccc4ccccc43)c2C)s1 | 9.3
CC(=O)c1ccc(OCCCC(=O)Nc2cccc(S(=O)(=O)N(C)C)c2)cc1 | 0.0
O=C(CSc1nnc(-c2cccs2)o1)NCC1CN(Cc2ccccc2)CCO1 (configuration not stated) | 75.7*
Cc1cc(C(=O)O)sc1C | -90.0
N#CCCN(C(=O)COC(=O)c1ccc(CNS(=O)(=O)c2ccc(F)c(Cl)c2)cc1)c1ccc(F)cc1 | -8.3
CCOC(=O)N1CCC(NC(=O)Cc2ccc(-n3c(=O)[nH]c4ccccc4c3=O)cc2)CC1 | 500.0*
Cc1nn2c3c(cnc2c1-c1ccccc1)C(=O)CC(c1ccco1)C3 (configuration not stated) | 136.4*
Fc1cccc(Nc2ncnc3sc4c(c23)CCC4)c1 | 6.7
C=CCS(=O)(=O)c1cccc2cccnc12 | 0.0
COC(=O)c1c(C)oc2ccc(NS(=O)(=O)c3cc(OC)ccc3OC)cc12 | -81.2
COc1ccc2c(c1[N+](=O)[O-])CCC/C2=N/OC(=O)c1ccccc1SC | 5.4
COc1cc(NC(=O)C/C(C)=N/NC(=O)c2cccc(O)c2)c(OC)cc1Cl | -7.1
Cc1cc(C(F)(F)F)nn1CC(=O)NNC(=S)Nc1cccc(Cl)c1 | 0.0
O=C(Nc1sccc1C(=O)N1CCOCC1)c1cccnc1 | 0.0
Cc1cc(OC(=O)C(C)(C)C)c([N+](=O)[O-])c(=O)[nH]1 | 0.0
CNC(=O)[C@@H]1C[C@H]1[C@@H](NC(=O)OCc1ccccc1)c1ccccc1 | 255.0*
CC(C)(C)NC(=O)COC(=O)Cc1ccc(Cl)cc1 | 7.1
COc1ccc(-c2cnc(SCC(=O)Nc3ccc4c(c3)OCO4)n2Cc2ccco2)cc1 | -5.7
CC(C(=O)c1c[nH]c(C(N)=O)c1)c1ncc(C(F)(F)F)cc1Cl (configuration not stated) | -9.1
Cc1cc(C)n(-c2cc(C)c(C)cc2Br)n1 | 131.8*
SMILES | INS promoter act
Cc1cc(=O)oc2cc(OCC(=O)c3ccc4c(c3)NC(=O)CO4)ccc12 | 0.0
CCOC(=O)N1CCN=C1SCc1ccc(C(F)(F)F)cc1 | -2.9
CC(=O)c1ccc(N2CCN(C(=O)CCCn3c(=S)[nH]c4cc5c(cc4c3=O)OCO5)CC2)cc1 | 136.4*
COC(=O)C1CCN(C(=O)CCCOc2ccccc2)CC1 | 123.1
C=CCn1c(SCCC)nc(O)cc1=O | 5.6
NC(=O)c1noc(C(=O)N(CC(=O)NC2CCCC2)Cc2ccc3c(c2)OCO3)c1N | 456.3*
CCn1nc(C)cc1-c1n[nH]c(=S)n1N | -6.7
Cc1cc(=O)[nH]c(N/N=C/c2ccc(Br)s2)n1 | 0.0
O=C(c1cnn2c(C(F)F)cc(-c3ccccc3)nc12)N1CCN2CCCC2C1 (configuration not stated) | 104.5
O=C(O)CSc1c(-c2cccs2)[nH]c2ccccc12 | -6.5
O=S(=O)(NCC1CCCO1)c1cccc(S(=O)(=O)N2CCCC2)c1 (configuration not stated) | 0.0
CCc1cc2c(-n3nc(C)cc3C)ncnc2s1 | 342.9
COc1cccc(NC(=O)Cc2ccccc2)c1 | -72.7
COC(=O)C1=C(C)NC(=S)NC1c1ccc(-c2cccc(Cl)c2)o1 (configuration not stated) | 0.0
O=C(Nc1cc2c(cc1Br)OCCO2)c1cccs1 | 2.9
CC(=O)c1cccc(NC(=S)NC(=O)CC(C)C)c1 | 3.6
O=C(c1cccnc1)N1CCN(C(=O)c2cccs2)CC1 | 456.3*
CCc1ccc(-n2c(C)cc(/C=N/NC(=O)OC)c2C)cc1 | -7.9
CCCCNC(=O)/C(C#N)=C/c1cccnc1 | 0.0
COc1cc(/C=C(\C#N)c2ccccn2)ccc1OCC(=O)Nc1cccc(C(F)(F)F)c1 | 280.0*
CN(C(=O)CSc1nnnn1-c1ccccc1)C1CCS(=O)(=O)C1 (configuration not stated) | 0.0
N#CCCn1cc(/C=C2\NC(=S)N(c3ccccc3)C2=O)c(-c2ccc(-c3ccccc3)cc2)n1 | 5.9
CC(C)=C1SC(N2CCN(c3cccc(Cl)c3)CC2)=NC1=O | 3.7
O=C(Nc1cc2c(oc1=O)CCCC2=O)c1cccc(Cl)c1 | -7.1
Cc1ccc(C2C3CSCC=C3C(C#N)=C(N)C2(C#N)C#N)cc1 (configuration not stated) | -3.8
SMILES | INS promoter act
CCCCCCN1C=CC(=C/C=C(\C#N)C(=O)OCC)C=C1 | 132.6*
COc1c(OC(C)=O)ccc(/C=N\NC(=O)c2ccc(Br)cc2)c1[N+](=O)[O-] | 0.0
COc1ccc(C(NC(=O)C(C)(C)C)NC(=O)C(C)(C)C)cc1 | 95.0*
CSc1nc(C)cc(OCCNS(=O)(=O)c2ccc(C)cc2)n1 | 286.7
O=C(CCc1nc2ccccc2[nH]c1=O)OCC(=O)c1ccc(Cl)cc1 | -3.4
O=c1c(-c2nc3ccccc3s2)cccn1Cc1ccc(Cl)c(Cl)c1 | 6.7
CC(=O)N1N=C(c2ccncc2)OC12CCCC2 | 542.9*
CCn1ncc(Cl)c1C(=O)NC(=S)Nc1c(C)cc(C)cc1[N+](=O)[O-] | 292.9*
Cc1ccccc1N(CC(N)=O)S(C)(=O)=O | -9.7
CN1CC=C2C(C#N)=C(N)C(C#N)(C#N)[C@H](c3cccc(Cl)c3)C2C1 (some centres not stated) | 7.1
COc1ccc(/C=N/NC(=O)CNS(=O)(=O)c2ccc(C)cc2)cc1 | -6.7
N#CC1=C(N)SC(N)=C(C#N)C1c1ccoc1 | 31.8
Cc1occc1C(=O)NNC(=O)Cc1ccccc1 | 9.8
Cc1ccc(-c2n[nH]c(=S)n2/N=C/c2c(C)nn(-c3ccccc3)c2C)cc1 | -6.7
COc1ccc(C)cc1NC(=O)C(NC(=O)c1cc(OC)c(OC)c(OC)c1)C(C)C (configuration not stated) | 433.3*
CSc1nc(C)cc(/C=C\c2ccccc2)c1C#N | 106.7
Cc1cccc(N=C2NC(=O)/C(=C/c3cccs3)S2)c1 | 0.0
CC(C)C(NS(=O)(=O)c1cccs1)C(=O)NCCN1CCN(c2ccccc2)CC1 (configuration not stated) | -6.1
CN(C)C(=O)Cn1c(SCC(=O)NC2CCCCC2)nc2ccccc21 | -5.4
CC(=O)OCCSc1c(-c2ccccc2)c2cc(Cl)ccc2[nH]c1=O | 5.9
Cc1ccccc1CN1CCN(S(C)(=O)=O)CC1 | 443.8*
Nc1c(C(=O)NCc2ccccc2)sc2nc(N3CCOCC3)c3c(c12)CCCC3 | 7.7
O=C(COC(=O)c1ccccn1)NC1CCCCC1 | -2.9
COc1ccc(OC)c(NC(=O)CC2C(=O)NCCN2C(=O)Nc2cccc(Cl)c2)c1 (configuration not stated) | 7.4
CCN1C(=O)/C(=C\c2ccc3c(c2)OCO3)C(C(=O)OC)=C1C | 4.2
COc1cc(SC)ccc1C(=O)NCCc1ccccc1 | -9.1
N#C/C(=C\c1ccc(N2CCCCC2)o1)C(=O)Nc1cccc(Br)c1 | 185.7
Cc1nn(C/C(C#N)=N\O)c(C)[n+]1N | -9.1
COc1ccc(N2CCN(S(=O)(=O)c3ccc(Cl)s3)CC2)cc1 | 2.4
